Only some compounds are listed: those with a hit (about 0.86% of all), similar ones and a draw of the others.
DAGLB inh: diacylglycerol lipase beta (human) inhibition; Q8NCG7; HEK293T DAGLB membrane lysate, EnzChek fluorogenic substrate; inhibition, % at 5.17 µM; hit rate 0.059% among 340,000; in the data active means inhibition above about 34%;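 further: 0% = enzyme with vehicle and 100% = wells lacking enzyme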
CXCR6 inh: blocks human CXCR6 beta-arrestin recruitment | O00574 | CHO-K1 PathHunter CXCR6 beta-arrestin, luminescence | inhibition, % at 20 µM | hit rate 0.36% among 360,000; in the data active means inhibition above about 34%, passing the limit was not always enough;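 further: antagonist mode with CXCL16 agonist at 10 nM final; 0% = 10 nM CXCL16 with DMSO and 100% = unstimulated wells without agonist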
APJ ag: agonists of human APJ apelin receptor; P35414; AID 2520; CHO-K1 APJ PathHunter beta-arrestin, luminescence; 0% DMSO wells, 100% apelin; activation, % at 20 µM; hit rate 0.11% among 330,000;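 active means activation more than six SD over the plate average, tested at 20 µM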;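 further: 0% = DMSO alone and 100% = apelin-13 at 10 nM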
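Assay system: CHO-K1 cells stably expressing ProLink-tagged human APJ and arrestin–beta-gal acceptor. Compound dosing: 20 µM single point, 1% DMSO. Times: 16-18 h seeding, 90 min dark compound exposure, 60 min detection. Detection: beta-gal luminescence. Evaluation: APJ–arrestin association signal. Controls: negative DMSO alone, positive Apelin-13 at 10 nM.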
hiPSC survival: hiPSC single-cell survival enhancement; hit rate 0.044% among 360,000; survival enhancement, % at 20 µM; ATPlite luminescence; 100% = ROCK inhibitor wells, 0% = DMSO; in the data active means survival enhancement above about 18%;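 further: cells exposed to compounds for 16 hours before the ATP read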
APJ antag: blocks the human apelin receptor APJ | AID 2521 | hit rate 0.32% among 330,000 | inhibition, % at 20 µM | P35414 | CHO-K1 APJ beta-arrestin complementation, luminescence;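 active means inhibition above about 40% at 20 µM, limit read from the data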;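 further: cells challenged with 10 nM apelin-13 agonist together with compound; plate controls were apelin-13 plus DMSO wells for no effect and DMSO wells lacking apelin-13 for full effect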
CCR6 antagonist: CCR6 (human) receptor antagonism | hit rate 0.49% among 340,000 | CHO-K1 CCR6 PathHunter beta-arrestin, luminescence, CCL20-stimulated | P51684 | inhibition, % at 20 µM | AID 493098;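 active means compounds whose inhibition of the agonist-driven luminescence signal at 20 µM reaches about 50%, limit read from the data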;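 further: cells stimulated with CCL20 at 14 nM final; plate controls were DMSO with CCL20 for no effect and DMSO without agonist for full effect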
Target sequence (P51684 whole entry, looked up): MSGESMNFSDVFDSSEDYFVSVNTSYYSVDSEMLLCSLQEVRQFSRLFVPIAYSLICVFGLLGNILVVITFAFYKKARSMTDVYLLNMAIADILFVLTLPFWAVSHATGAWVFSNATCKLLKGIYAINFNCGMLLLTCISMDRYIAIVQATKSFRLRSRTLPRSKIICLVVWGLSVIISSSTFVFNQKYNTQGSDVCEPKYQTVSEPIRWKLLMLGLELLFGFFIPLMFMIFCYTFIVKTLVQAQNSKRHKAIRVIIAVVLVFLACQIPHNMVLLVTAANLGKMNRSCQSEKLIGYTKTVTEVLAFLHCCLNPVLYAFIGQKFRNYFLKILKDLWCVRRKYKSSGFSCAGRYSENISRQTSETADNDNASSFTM
Numbers without * were called inactive; / = no result given; ! = not active in a repeat.

SMILES	DAGLB inh	CXCR6 inh	APJ ag	hiPSC survival	APJ antag	CCR6 antagonist
N#CC1C(=O)NC(c2ccccc2)=CC1c1ccccc1 (stereo not drawn)	1.3	22.0	/	1.1	/	52.1*
COc1ccc(-c2nc(=S)c3ccc4ccccc4c3[nH]2)cc1	-1.8	45.1*	/	-0.3	/	70.8*
O=C(NCCCN1CCCCCC1)C1CC(=O)N(CCc2ccccc2)C1 (stereo not drawn)	-2.9	4.2	-4.6	19.2*	-1.2	-21.0
COC(=O)c1sc(SC)c(S(=O)(=O)C(C)C)c1N/N=C(\C#N)C(=O)c1ccccc1	10.9	13.1	-3.6	-0.8	18.6	27.5
CCN1CCc2c(OCC(=O)N3CCCCC3)cccc2C1=O	0.5	3.6	0.6	2.1	-1.0	3.1
CN(C)c1c([N+](=O)[O-])cc(N2C(=O)C=CC2=O)cc1[N+](=O)[O-]	10.4	75.1*	/	-3.5	/	/
Nc1ccc(C(=O)N/N=C\c2cc(N=Nc3cccc4ccccc34)ccc2O)cc1	31.2	28.2	-4.7	-1.1	31.4	58.9*
NNc1ncnc2scc(-c3ccc(Cl)cc3)c12	-5.0	3.5	0.9	0.7	46.2*	5.8
S=C1NC(c2ccccc2)=CC(c2ccccc2)N1 (stereo not drawn)	/	-2.2	-3.3	-0.5	-25.0	10.2
CC1CCCCN1C(=O)COC(=O)/C=C/c1ccc2ccccc2n1 (stereo not drawn)	2.6	-4.2	1.0	-0.2	6.0	4.4
CC(=O)c1ccc(N=Nc2c(C)[nH]n(-c3ccccc3)c2=O)cc1	2.5	40.5*	-6.2	0.4	36.2	49.2
O=S(=O)(c1cccc2cnccc12)N1CCNCC1	0.1	4.2	-3.9	27.0*	-3.0	6.0
Cc1ccc(-c2nnc(CN3CCCCC3C)o2)cc1 (stereo not drawn)	-5.4	6.5	-3.8	-0.3	3.9	14.6
C#CCOCCOCCOCCNc1nc(N2CCN(C(=O)CCCCCCCCCCNC(=O)[C@H]([C@@H](C)CC)n3cc(CCCCN=C(N)N)nn3)CC2)nc(N2CCN(C(=O)CCCCCCCCCCNC(=O)[C@H](CCCCN)n3cc(C[C@@H](C)CC)nn3)CC2)n1	/	/	58.5*	/	31.1	/
COc1ccc2c(c1)c(=O)oc1c(C)c(OCc3ccc(C(=O)O)cc3)ccc12	2.8	-2.0	/	-0.8	/	16.2
Cc1ccc(S(=O)(=O)N2C[C@H]3C(=O)C[C@@H](c4ccccc4F)N(S(=O)(=O)c4ccc(C)cc4)[C@H]3C[C@H]2c2ccccc2)cc1	/	-0.1	/	-0.6	/	/
CNC(=S)N/N=C1\C(=O)c2cccc3cccc1c23	-0.5	36.8	-5.0	-1.3	38.7	52.0*
N#Cc1cc([N+](=O)[O-])c(-n2nnc3ccccc32)c([N+](=O)[O-])c1	3.8	74.2*	4.2	0.9	23.5	/
O=C(CCl)c1ccc2c(c1)CCN2C(=O)C1CCCCC1	2.8	31.2	-0.6	0.5	31.0	53.0*
CCOP(=O)(OCC)C(C#N)=C1SCN(c2ccc(Cl)cc2)CS1	-3.3	28.1	-0.9	2.4	20.5	81.8*
O=C(NCCc1ccccc1)c1cccs1	1.6	2.6	-4.7	-1.3	-2.5	3.8
O=C(O)CCN1C(=O)/C(=C2\C(=O)N(Cc3ccccc3Cl)c3ccccc32)SC1=S	-1.7	15.9	0.0	0.4	-3.6	/
COc1ccc(NC(=O)/C(Cl)=C(/Cl)S(=O)(=O)Cc2ccc(C)cc2)cn1	13.4	48.4*	/	22.9*	/	57.5*
COc1ccc(NC(=O)N(C)C[C@H]2Oc3ccc(NC(=O)Cn4cnnn4)cc3C(=O)N([C@H](C)CO)C[C@@H]2C)cc1	1.2	1.1	-1.4	-0.4	1.4	-4.1
CC1=C(C(=O)N(C(C)C)C(C)C)CC(CC(=O)NCCc2ccccn2)C(=O)N1Cc1ccc(F)cc1 (stereo not drawn)	/	-1.5	/	3.1	/	/
SMILES	DAGLB inh	CXCR6 inh	APJ ag	hiPSC survival	APJ antag	CCR6 antagonist
Cc1c(C(=O)OCC(=O)Nc2ccc(C(N)=O)cc2)cccc1[N+](=O)[O-]	-0.4	-0.8	-6.1	21.9*	-7.2	-2.0
COc1ccccc1/C=C/c1onc(C)c1S(=O)(=O)N1CCC(C(=O)NC(C)C)CC1	-1.8	0.7	-3.4	-3.9	-51.3	27.1
O=[N+]([O-])c1cnc(Sc2ccncn2)c([N+](=O)[O-])c1	-0.6	100.2*	/	-1.5	/	/
O=C(c1nnsc1S(=O)c1ccc(Cl)cc1)N1CCOCC1 (stereo not drawn)	-6.5	66.6*	-1.5	1.7	23.9	73.8*
Cn1cccc1C(C#N)c1cccc(F)c1C#N (stereo not drawn)	-2.5	3.5	-6.6	-1.1	34.1	55.1*
COc1ccc(CN(C)CCCn2cnc3c(OC)ncnc32)cc1OC	2.3	-9.0	/	25.0*	/	/
C=CCn1nnnc1SCC(=O)Nc1cccc(C(F)(F)F)c1	1.6	2.8	-6.3	-0.2	-7.9	10.1
CCCN1C(=O)/C(=C2\SC(=S)N(c3c(C)n(C)n(-c4ccccc4)c3=O)C2=O)c2ccccc21	/	/	1.3	/	-2.2	50.9*
CCN(CC(=O)Nc1c(F)cccc1F)C(=O)c1ccc2c(c1)C(=O)N(c1ccccc1C)C2=O	1.8	6.4	/	2.1	/	/
CC1=CN2C(=N)/C(=C/c3ccc(Sc4ccc(C)cc4)o3)C(=O)N=C2S1	3.5	34.4	-1.1	-2.4	25.8	62.6*
CCCCOCCCNC(=O)C[C@@H]1C[C@@]2(C(=O)OCC)CCC=C2N(Cc2cccc3ccccc23)C1=O	/	16.9	/	0.9	/	/
COCCN(CC(=O)NC1CCCCC1)C(=O)/C=C/C(=O)c1ccc(OC)cc1O	-1.8	61.7*	/	0.5	/	64.7*
N#CC1=C(N)C(C#N)(C#N)C(c2ccncc2)C2CN(C(=O)OCc3ccccc3)CC=C12 (stereo not drawn)	8.7	23.0	-7.6	14.0	16.1	56.1*
c1cncc(-c2cn(C[C@H]3CC[C@H](Cn4cc(-c5cccnc5)nn4)O3)nn2)c1	-0.6	0.3	/	0.5	/	20.2
COc1ccc(/C=C2\CC/C(=C\c3ccc(OC)c(OC)c3)C2=O)cc1OC	-4.1	-4.6	-4.0	-2.1	10.8	15.0
COc1cc(C)ccc1OCCOCCOc1cc(C)c(C)cc1Br	-29.1	-6.7	-2.1	0.8	-2.6	3.4
COCC(C)n1c(-c2ccc3c(c2)NC(=O)CO3)csc1=Nc1ccc(OC(F)F)cc1 (stereo not drawn)	-0.1	25.6	-3.7	0.7	7.1	61.9*!
CCCN1/C(=C2/SC(=S)N(CC)C2=O)C=Cc2ccccc21	33.4	34.1	-8.6	-2.5	37.4	54.4*
CSC1=NC=C(C#N)C2=NC(c3ccc(Cl)cc3)NN12 (stereo not drawn)	/	-9.7	/	1.6	/	/
CC1=CN2C(=N)/C(=C/c3ccc(C)o3)C(=O)N=C2S1	-1.0	13.0	-6.0	-1.7	19.1	29.0
COc1ccccc1N=Cc1nc(-c2ccccc2)oc1OC(C)=O	0.2	3.9	-3.2	-2.1	0.1	5.3
COc1cc(/C=C2\SC(=S)N(NS(=O)(=O)c3ccc(C)cc3)C2=O)ccc1O	10.0	37.2*	-7.3	-0.7	36.0	49.6
Oc1[nH]c2ccccc2c1N=NC(=S)NCC1CCCO1 (stereo not drawn)	-1.6	6.3	-2.2	0.1	35.0	23.5

Screens as filed in PubChem BioAssay.
